SIRT5 inh: blocks human SIRT5 desuccinylation of peptide. inhibition, % at 15 µM. Purified SirT5, succinyl-peptide AMC, trypsin-coupled fluorescence. 330,000 compounds, 1.1% hits. AID 652115; in the data active = inhibition above about 15%; inconclusive = no clear call, values can overlap the other calls
E-sel inducer: induces E-selectin expression in human endothelial cells. AID 686992. 260,000 compounds, 0.37% hits. HUVEC E-selectin immunofluorescence imaging; normalized: neutral wells 0, TNF-alpha wells 100. P16581. activation, % at 7.58 µM;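 active = mean E-selectin-positive cell signal at least 10% of the positive control, reached in at least 60% of replicates, without over 20% cell loss; inconclusive = no rule given, readout overlaps actives, possibly toxicity-flagged; inactive = the rest, including those meeting only one limit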
Target sequence (P16581 whole entry, looked up): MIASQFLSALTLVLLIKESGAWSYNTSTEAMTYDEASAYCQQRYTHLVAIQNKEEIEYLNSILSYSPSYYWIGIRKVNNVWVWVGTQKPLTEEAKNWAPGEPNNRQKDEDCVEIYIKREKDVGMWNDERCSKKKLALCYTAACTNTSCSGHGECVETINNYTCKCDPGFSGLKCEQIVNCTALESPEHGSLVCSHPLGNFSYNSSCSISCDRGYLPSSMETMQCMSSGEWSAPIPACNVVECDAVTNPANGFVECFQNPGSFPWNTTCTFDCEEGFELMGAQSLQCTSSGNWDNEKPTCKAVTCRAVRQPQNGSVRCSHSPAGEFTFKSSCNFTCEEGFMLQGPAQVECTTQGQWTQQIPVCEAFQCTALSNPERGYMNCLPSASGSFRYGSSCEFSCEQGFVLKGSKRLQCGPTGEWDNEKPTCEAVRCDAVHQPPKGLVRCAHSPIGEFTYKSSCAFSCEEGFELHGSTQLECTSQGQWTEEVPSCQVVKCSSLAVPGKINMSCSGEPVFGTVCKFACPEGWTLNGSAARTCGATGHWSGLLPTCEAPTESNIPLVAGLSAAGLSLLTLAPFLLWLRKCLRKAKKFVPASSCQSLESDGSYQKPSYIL
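System: HUVEC / Compound: single concentration / Signal: immunofluorescence imaging / Read-out: percent E-selectin-positive cells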
DENV2 CPE rescue: DENV2-induced cell death inhibition; DENV2-infected cells, cytopathic effect rescue, plate reader; CPE inhibition, % at 9.99 µM; 350,000 compounds, 1.7% hits; in the data active = CPE inhibition above about 20%, passing the limit was not always enough; inconclusive = no clear call, values can overlap the other calls; tested in BHK-21 cells;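 note: 0% = median of neutral control wells and 100% = median of positive control wells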
Active calls of the source: *; ? = inconclusive; . = no result shown. Compounds with a hit are over-represented: about 2.8% of the library has one in this group of screens.

SMILES	SIRT5 inh	E-sel inducer	DENV2 CPE rescue
O=C(C[C@H]1CC[C@H](NC(=O)NC2CCCC2)[C@@H](CO)O1)NCc1ccc(F)cc1	1.3	0.1	-5.4
COc1ccc(NC(=O)Nc2ccc3c(c2)C(=O)N([C@@H](C)CO)C[C@H](C)[C@@H](CN(C)C(=O)Nc2ccc(F)cc2)O3)cc1	1.6	1.6	-2.6
COc1ccc(NC(=O)N(C)C[C@H]2OCCCC[C@@H](C)Oc3ccc(NC(=O)CCC(F)(F)F)cc3C(=O)N([C@@H](C)CO)C[C@H]2C)cc1	2.0	-0.2	20.9*
C[C@H]1CCCCO[C@@H](CN(C)Cc2ccc(C(F)(F)F)cc2)[C@@H](C)CN([C@@H](C)CO)C(=O)c2cc(NS(=O)(=O)c3ccc(Cl)cc3)ccc2O1	15.5*	-0.2	?
C[C@@H]1CCCCO[C@@H](CN(C)C(=O)Nc2ccc3c(c2)OCO3)[C@@H](C)CN([C@@H](C)CO)C(=O)c2cc(NC(=O)c3ccccc3)ccc2O1	-0.8	0.5	-2.9
C[C@@H]1CN([C@@H](C)CO)C(=O)c2cc(Br)cnc2O[C@@H]1CN(C)Cc1ccc(C(=O)O)cc1	-4.0	-0.1	19.0
CC(C)(C)OC(=O)N[C@@H](CC(=O)OCc1ccccc1)C(=O)O	-0.6	.	-4.4
C[C@@H]1CN([C@@H](C)CO)C(=O)c2cc(NC(=O)Cn3cnnn3)ccc2O[C@H]1CN(C)Cc1ccc(-c2ccccc2)cc1	10.5	0.1	-8.7
COCC(=O)N(C)C[C@H]1Oc2ncc(C#CC3(O)CCCC3)cc2C(=O)N([C@@H](C)CO)C[C@H]1C	-2.1	2.3	-2.5
COc1ccc(S(=O)(=O)N(C)C[C@H]2Oc3ccc(NC(=O)Nc4ccc(F)cc4)cc3CC(=O)N([C@@H](C)CO)C[C@H]2C)cc1	.	0.0	23.3*
CCOC(=O)C(=C1Nc2ccccc2N1)n1c(-c2cnccn2)nc2ccccc21	.	-0.1	57.3*
Fc1ccccc1-c1nnc2n1N=C(c1ccc(OC(F)F)c(OCC3CC3)c1)CS2	.	0.0	6.6
COc1ccccc1NC(=O)N1C[C@@H]2[C@H](c3ccccc31)[C@H](CO)N2C(=O)C1CCCC1	-1.3	0.1	?
COc1ccc(NC(=O)Nc2ccc3c(c2)CC(=O)N([C@H](C)CO)C[C@@H](C)[C@H](CN(C)S(=O)(=O)c2ccc(OC)cc2)O3)cc1	2.4	0.5	-7.5
O=C(C1CC1)N1C[C@@H]2[C@H](c3ccccc31)[C@@H](CO)N2C(=O)Nc1cccc(F)c1	0.9	0.2	5.7
COc1ccc(S(=O)(=O)Nc2ccc3c(c2)C(=O)N([C@@H](C)CO)C[C@@H](C)[C@@H](CN(C)C(=O)Cc2ccccc2)OCCCC[C@@H](C)O3)cc1	4.1	-0.1	21.1*
CSc1nc(NCCN(C)C)c2sc3nc(-c4ccco4)c4c(c3c2n1)CCC4	-1.5	.	-23.1
O=C(Nc1ccccc1F)N1CC(=O)N2[C@H](C1)[C@@H](c1ccc(C#CC3CCCC3)cc1)[C@@H]2CO	18.8*	0.4	2.2
O=C(c1ccc(F)cc1)N1CC(=O)N2[C@H](CO)[C@H](c3ccc(C#CC4CCCCC4)cc3)[C@H]2C1	1.5	-0.6	?
C[C@@H]1CN([C@@H](C)CO)C(=O)Cc2cc(NS(=O)(=O)c3ccc(F)cc3)ccc2O[C@@H]1CN(C)S(=O)(=O)c1ccc(F)cc1	3.9	-0.3	-6.4
CN(CC(=O)Nc1c(Cl)cccc1Cl)C(=O)c1ccccc1SCC(=O)N1CCCC1	1.4	-0.4	-5.4
C[C@H]1CCCCO[C@H](CN(C)C(=O)Nc2ccc3c(c2)OCO3)[C@@H](C)CN([C@@H](C)CO)C(=O)c2cc(NS(=O)(=O)c3ccc(Cl)cc3)ccc2O1	1.7	0.1	51.8*
O=C(NC1CCCCC1)c1ccc(S(=O)(=O)c2ccccc2)cc1	39.9*	.	3.6
COCC(=O)Nc1ccc2c(c1)OC[C@H](C)N(C(=O)c1ccccc1)C[C@@H](C)[C@@H](OC)CN(C)C2=O	0.9	1.0	0.1
CC(=O)N1[C@@H](CO)[C@H](c2ccc(-c3ccc(F)cc3)cc2)[C@@H]1CNC(=O)C1CC1	.	-0.1	-2.6
SMILES	SIRT5 inh	E-sel inducer	DENV2 CPE rescue
COc1ccccc1CNC(=O)C[C@H]1C[C@H]2c3cc(NC(=O)Cc4ccncc4)ccc3O[C@H]2[C@H](CO)O1	-6.9	-0.1	1.6
NC(=O)/C(=C/c1ccco1)C(N)=S	17.4*	0.0	-3.8
CCN(CC)S(=O)(=O)c1ccc(N2CCOCC2)c(NC(=O)CSCc2c(C)noc2C)c1	-0.2	.	5.0
O=C(NC1CCCCC1)N1CC(=O)N2[C@H](C1)[C@H](c1ccc(/C=C/c3ccccc3)cc1)[C@@H]2CO	0.9	0.2	-3.6
COc1ccc([C@H]2/C=C\CN(C(=O)c3ccc(C)cc3)[C@@H](C)C(=O)N2Cc2ccc(F)cc2)cc1	.	0.0	125.4*
COc1ccc(C2CC(c3ccc(Cl)cc3)=NN2C(C)=O)cc1 (stereo unspecified)	0.8	.	-7.9
COc1ccc(CN(C)C[C@@H]2Oc3ccc(NC(=O)NC(C)C)cc3CC(=O)N([C@@H](C)CO)C[C@@H]2C)cc1	4.1	-3.4	-3.0
C[C@@H]1CCCCO[C@H](CN(C)C(=O)NC2CCCCC2)[C@@H](C)CN([C@@H](C)CO)C(=O)c2cc(NC(=O)c3ccccc3)ccc2O1	.	-0.2	12.6
COc1ccc(-c2ccc([C@@H]3[C@H]4CN(C(=O)C5CC5)CC(=O)N4[C@H]3CO)cc2)cc1	0.5	0.0	30.9*
COc1ccc2c3c([nH]c2c1)[C@H](CO)N(CC1CC1)CC31CCN(S(=O)(=O)c2cccc(F)c2)CC1	1.7	0.4	-10.0
CCC(=O)N1C[C@@H](C)[C@@H](OC)CN(C)C(=O)c2ccc(NC(=O)c3cnccn3)cc2OC[C@@H]1C	-1.7	-0.1	8.0
C[C@@H]1CN([C@H](C)CO)C(=O)Cc2cc(NC(=O)C3CCCCC3)ccc2O[C@@H]1CN(C)Cc1ccccc1	1.0	0.0	-7.3
COCC#Cc1ccc2c(c1)O[C@H](CN(C)CC1CCOCC1)[C@@H](C)CN([C@@H](C)CO)S2(=O)=O	-1.7	-0.2	-10.5
Cc1ccc(S(=O)(=O)N(C)C[C@H]2Oc3c(NC(=O)C4CCCCC4)cccc3C(=O)N([C@@H](C)CO)C[C@@H]2C)cc1	4.2	.	-4.8
C[C@@H]1CCCCO[C@@H](CN(C)Cc2ccc(C(F)(F)F)cc2)[C@H](C)CN([C@H](C)CO)C(=O)c2cc(NS(=O)(=O)c3ccc(Cl)cc3)ccc2O1	16.1*	-0.2	.
CC(=O)Nc1ccc(OCCCN2CCC(C(O)(c3ccccc3)c3ccccc3)CC2)cc1	-3.8	0.9	34.1*
CC(C)CC#Cc1ccc2c(c1)O[C@@H](CN(C)S(=O)(=O)c1cccc(F)c1)[C@H](C)CN([C@@H](C)CO)S2(=O)=O	17.1*	0.0	-3.5
COc1ccc2c3c(n(C)c2c1)[C@H](CO)N(C(=O)C1CCCCC1)CC31CN(C(=O)Nc2cccc(F)c2)C1	2.4	0.2	-5.0
C/C=C/c1cnc2c(c1)C(=O)N([C@H](C)CO)C[C@H](C)[C@H](CN(C)C(=O)Nc1ccccc1F)O2	-0.7	0.0	0.5
O=S(=O)(Nc1cccc(-n2cnnn2)c1)c1ccccc1	-4.9	.	5.7
CC(=O)N(C)C[C@@H]1Oc2cc(C3=CCCCC3)ccc2S(=O)(=O)N([C@@H](C)CO)C[C@H]1C	.	-0.3	.
Cc1ccc(S(=O)(=O)N(C)C[C@@H]2Oc3ccc(NC(=O)c4ccncc4)cc3C(=O)N([C@H](C)CO)C[C@@H]2C)cc1	-3.4	1.7	5.3

Assay outcomes (PubChem)
